ChEMBL document CHEMBL4229356, “Synthesis and antikinetoplastid evaluation of bis(benzyl)spermidine derivatives” (Eur J Med Chem, 2018)
Active and inactive are the calls of the source. No cut-off for these calls is given here.

Legend:
[1] = tested on: Trypanosoma brucei gambiense; assay: Trypanocidal activity against Trypanosoma brucei gambiense FeoITMAP/1893 after 72 hrs by resazurin dye based assay; format: functional, organism-based; settings: FeoITMAP/1893, 72 h
How it was run: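 T. b. gambiense Feo was grown in supplemented IMDM with 10% FBS. Cells at 4.10⁴/mL were exposed 72 h at 37 °C, 5% CO2 in the dark to two-fold dilutions. Resazurin (450 µM solution) was added for 6 h and read at OD570/OD600. Result given as IC50; pentamidine was the reference.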

[2] = Selectivity index, ratio of CC50 for mouse RAW264.7 cells to IC50 for Trypanosoma brucei gambiense FeoITMAP/1893; format: toxicity; settings: read-out: Ratio CC50/IC50
Leishmania donovani [3] = assay: Antiparasitic activity against Leishmania donovani LV9 axenic amastigotes incubated for 72 hrs by resazurin dye based assay; format: functional, organism-based; settings: LV9, 72 h
How it was run: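 LV9 axenic amastigotes were derived from promastigotes in M-199 at pH 5.5, 37 °C, 5% CO2, and used in log phase. Cells at 10⁶/mL were exposed 72 h to two-fold dilutions from 100 to 0.02 μM. Resazurin was then added for 24 h in the dark and read at OD570/OD600. IC50 is relative to excipient-only controls; miltefosine was the reference.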

Leishmania donovani [4] = assay: Antiparasitic activity against Leishmania donovani LV9 axenic intramacrophage amastigotes infected in mouse RAW264.7 cells incubated for 48 hrs by Sybr Green 1 dye based fluorescence assay; format: functional, organism-based; settings: LV9, RAW264.7, 48 h
How it was run: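 RAW 264.7 cells at 2.10⁴/well were infected 24 h with axenic amastigotes at a 16:1 parasite to macrophage ratio, then extracellular parasites were removed. Cells were treated 48 h with two-fold dilutions from 100 µM. They were then lysed (freeze-thaw, proteinase K, 55 °C overnight) and total DNA read by SYBR Green I fluorescence against untreated infected cells. Result given as IC50.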

[5] = Cytotoxicity against mouse RAW264.7 cells assessed as reduction in cell viability after 48 hrs by resazurin assay; format: cell-based
How it was run: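 RAW 264.7 macrophages at 2.10⁴/well were preincubated 24 h, then exposed 48 h at 37 °C, 5% CO2 to two-fold dilutions in DMEM. Resazurin was added for 4 h in the dark and read at OD570/OD600. Result given as CC50.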

[6] = Stability in human plasma by HPLC analysis; format: ADME, cell-free; settings: read-out: Stability
How it was run: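 Human plasma was diluted 10-fold in PBS and incubated with 1 mM compound solutions for 0, 2 and 12 h at 37 °C. Samples were quenched with ice-cold acetonitrile, centrifuged, filtered and analysed by C18 reversed-phase HPLC at 25 °C.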

[7] = Stability in human liver S9 fraction at 0.1 to 1 mM up to 12 hrs in presence of NADPH; format: ADME, subcellular; settings: s9, 12 h, 1000 µM
How it was run: (§1)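 Pooled human liver S9 was diluted 20-fold in PBS (1 mg/ml protein). Compound solutions of 100 μM and 1 mM were incubated 0 and 12 h at 37 °C, with or without 1 mM NADPH.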

[8] = Stability in human liver S9 fraction at 0.1 to 1 mM up to 12 hrs in absence of NADPH; format: ADME, subcellular; settings: s9, 12 h, 1000 µM; how it was run: as §1
[9] = tested on: Trypanosoma brucei brucei; assay: Antitrypanosomal activity against Trypanosoma brucei brucei CMP infected in Swiss mouse assessed as change in mean survival time at 100 mg/kg, ip administered as single dose measured up to 30 days; format: functional
How it was run: (§2)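 Swiss mice infected ip with 10,000 T. b. brucei CMP trypanosomes, randomly grouped (six per batch), then given one ip dose of 100 or 10 mg/kg; controls received pentamidine, melarsamine or excipient. Parasitemia followed at days 2, 3, 4 and 30; deaths recorded by day post-treatment; efficacy as mean survival time minus that of excipient-treated controls (days ± SD).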

[10] = tested on: Trypanosoma brucei brucei; assay: Antitrypanosomal activity against Trypanosoma brucei brucei CMP infected in Swiss mouse assessed as change in mean survival time at 10 mg/kg, ip administered as single dose measured up to 30 days; format: functional; how it was run: as §2
Mus musculus [11] = assay: Toxicity in Swiss mouse assessed as death at 100 mg/kg, ip administered as single dose measured up to 30 days; format: organism-based; settings: in vivo, 720 h; how it was run: as §2
Mus musculus [12] = assay: Toxicity in Swiss mouse assessed as death at 10 mg/kg, ip administered as single dose measured up to 30 days; format: organism-based; settings: in vivo, 720 h; how it was run: as §2
Leishmania donovani [13] = assay: Antileishmanial activity against Leishmania donovani infected in Balb/c mouse at 2 mg/kg/day, ip for 5 consecutive days; format: functional, organism-based
How it was run: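 Balb/c mice infected with L. donovani; 2 mg/kg/day given intraperitoneally on five consecutive days, total 10 mg/kg.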

NC1CCC(NCCCN(Cc2ccc(F)cc2)Cc2ccc(F)cc2)CC1 (stereo not drawn)
IC50 [1]: 0.4 µM | selectivity ratio [2]: 11 | IC50 (Leishmania donovani [3]): 44.4 µM | IC50 (Leishmania donovani [4]): 12.4 µM | CC50 at 48 h [5]: 4.4 µM | half-life [6]: > 12 h | Stability [7]: Stable | Stability [8]: Stable | Survival [9]: -2.3 days | Survival [10]: 0 days | Activity (Mus musculus [11]): Toxic | Activity (Mus musculus [12]): Non-Toxic | Activity (Leishmania donovani [13]): inactive
